# Measured values from ChEMBL document CHEMBL4414644, “A New Approach of Mitigating CYP3A4 Induction Led to the Discovery of Potent Hepatitis B Virus (HBV) Capsid Inhibitor with Optimal ADMET Profiles” (J Med Chem, 2019).
# Active and inactive are the calls of the source.
# Tests used:
# [1] = Cytotoxicity in human HepDE19 cells assessed as reduction in cell viability incubated for 5 days by CCK8 assay; type: cell-based
# Procedure, shortened: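 HepDE19 cells were grown in DMEM-F12 with 10% FBS, penicillin/streptomycin and 0.5 mg/mL G418, then seeded at 5 × 10^3 cells/well. Compound exposure lasted 5 days. Viability was read with CCK-8 after 2 h at 37 °C, measuring OD450 and OD630. CC50 was the concentration killing 50% of cells; duplicate runs.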
# [2] = Induction of CYP3A4 gene expression in cryopreserved human hepatocytes assessed as increase in CYP3A4 mRNA level at 10 uM incubated for 24 hrs by qRT-PCR analysis relative to rifampicin; type: ADME, cell-based
# Procedure, shortened: (§1)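 Cryopreserved hepatocytes from one human donor were seeded at 1 × 10^6 cells/mL and cultured 24 h in serum-free Williams E. Compounds at 0.1, 1.0 and 10 µM (0.1% DMSO) were added in triplicate for 24 h, with vehicle wells as negative controls. Positive controls were omeprazole for CYP1A2, phenobarbital for CYP2B6 and rifampicin for CYP3A4. mRNA was measured by TaqMan qRT-PCR normalised to PPIA (2^-ΔΔCT) and expressed as % of the positive control.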
# [3] = Induction of CYP3A4 gene expression in cryopreserved human hepatocytes assessed as increase in CYP3A4 mRNA level at 0.1 uM incubated for 24 hrs by qRT-PCR analysis relative to rifampicin; type: ADME, cell-based; procedure, shortened: as §1
# [4] = Induction of CYP3A4 gene expression in cryopreserved human hepatocytes assessed as increase in CYP3A4 mRNA level at 1 uM incubated for 24 hrs by qRT-PCR analysis relative to rifampicin; type: ADME, cell-based; procedure, shortened: as §1
# [5] = Induction of CYP1A2 gene expression in cryopreserved human hepatocytes assessed as increase in CYP1A2 mRNA level at 0.1 uM incubated for 24 hrs by qRT-PCR analysis relative to omeprazole; type: ADME, cell-based; procedure, shortened: as §1
# [6] = Induction of CYP1A2 gene expression in cryopreserved human hepatocytes assessed as increase in CYP1A2 mRNA level at 1 uM incubated for 24 hrs by qRT-PCR analysis relative to omeprazole; type: ADME, cell-based; procedure, shortened: as §1
# [7] = Induction of CYP1A2 gene expression in cryopreserved human hepatocytes assessed as increase in CYP1A2 mRNA level at 10 uM incubated for 24 hrs by qRT-PCR analysis relative to omeprazole; type: ADME, cell-based; procedure, shortened: as §1
# [8] = Apparent partition coefficient, logD of the compound at pH 7.4; type: physicochemical; details: octanol/water
# [9] = Ionization constant (acid), pKa of the compound; type: physicochemical
# [10] = Ionization constant (base), pKa of the compound; type: physicochemical
# [11] = Solubility in pH 6.5 phosphate buffer stirred for 1 hr and shaken for 2 hrs by HPLC-UV based LYSA solubility assay; type: physicochemical
# Procedure, shortened: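 Duplicate samples from 10 mM DMSO stock were dried, taken up in 0.05 M phosphate pH 6.5, stirred 1 h, shaken 2 h and left overnight. They were then filtered and the filtrate plus a 1/10 dilution analysed by HPLC-UV. Quantification used a four-point calibration; results in µg/mL.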
# [12] = Permeability at 150 uM by PAMPA; type: ADME; details: read-out: permeability
# Procedure, shortened: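 PAMPA: DMSO stock was diluted to 150 µM (<2% DMSO) in donor buffer of 0.05 M MOPSO pH 6.5 with 0.5% glycocholic acid. The acceptor was 0.05 M MOPSO pH 6.5. The membrane was 10% egg lecithin with 0.5% cholesterol in dodecane. Donor and acceptor concentrations were read at start and at ~18 h; results in 10^-6 cm/s.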
# [13] = Unbound fraction in human plasma at 1000 nM incubated for 5 hrs by LC-MS/MS analysis detection based equilibrium dialysis assay; type: ADME, cell-free
# Procedure, shortened: (§2)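 Equilibrium dialysis of pooled plasma against Soerensen buffer pH 7.4 used a 12–14 kDa cutoff membrane. Compounds were run in cassettes of 2–5 at 1000 nM total, with diazepam as the membrane-integrity control. Dialysis ran 5 h at 37 °C under 5% CO2, followed by LC–MS/MS of both compartments. Unbound fraction is the average of 3 tests.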
# [14] = Unbound fraction in mouse plasma at 1000 nM incubated for 5 hrs by LC-MS/MS analysis detection based equilibrium dialysis assay; type: ADME, cell-free; procedure, shortened: as §2
# [15] = Half life in BALB/c mouse at 1 mg/kg, iv by LC-MS/MS analysis; type: ADME, organism-based; details: in vivo
# Procedure, shortened: (§3)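 Female BALB/c mice (16–22 g; 12 animals) got a single IV dose of 1 mg/kg in 5% DMSO/40% PEG400/55% saline. Blood was taken into EDTA-K2 and spun at 2000 g for 5 min at 4 °C. Plasma was stored at -80 °C and quantified by LC–MS/MS. Parameters came from non-compartmental analysis, with BLQ values omitted.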
# [16] = Volume of distribution at steady state in BALB/c mouse at 1 mg/kg, iv by LC-MS/MS analysis; type: ADME, organism-based; details: in vivo, read-out: Vdss; procedure, shortened: as §3
# [17] = Plasma clearance in BALB/c mouse at 1 mg/kg, iv by LC-MS/MS analysis; type: ADME, organism-based; procedure, shortened: as §3
# [18] = Cmax in BALB/c mouse at 3 mg/kg, po by LC-MS/MS analysis; type: ADME, organism-based; design: dose 3 mg/kg, route oral; details: in vivo
# Procedure, shortened: (§4)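 Female BALB/c mice (16–22 g; 21 animals) got a single oral dose of 3 mg/kg in 2% Klucel, Tween 80, 0.1% parabens in water. EDTA-K2 plasma was taken at each time point. Livers were harvested right after blood sampling, rinsed in cold saline, weighed and snap-frozen. Both matrices were quantified by LC–MS/MS and analysed non-compartmentally, omitting BLQs.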
# [19] = AUC (0 to infinity) in BALB/c mouse at 1 mg/kg, iv by LC-MS/MS analysis; type: ADME, organism-based; design: dose 1 mg/kg, route intravenous, time infinity; details: in vivo; procedure, shortened: as §3
# [20] = AUC (0 to infinity) in BALB/c mouse plasma at 3 mg/kg, po by LC-MS/MS analysis; type: ADME, organism-based; design: dose 3 mg/kg, route oral, time infinity; procedure, shortened: as §4
# [21] = Oral bioavailability in BALB/c mouse at 3 mg/kg by LC-MS/MS analysis; type: ADME, organism-based; details: in vivo; procedure, shortened: as §4
# [22] = AUC (0 to infinity) in BALB/c mouse liver at 3 mg/kg, po by LC-MS/MS analysis; type: ADME, organism-based; design: dose 3 mg/kg, route oral, time infinity; procedure, shortened: as §4
# [23] = Drug metabolism in cryopreserved human hepatocytes assessed as glucuronide conjugation of carboxylic acid group at 1 uM incubated up to 120 mins by LC-MS/MS analysis; type: ADME, cell-based, Hepatocyte; details: 2 h
# Hepatitis B virus [24] = assay: Antiviral activity against HBV infected in BALB/c mouse hydrodynamic injection model hydrodynamically injected with replication-competent HBV DNA plasmid assessed as reduction in HBV DNA level in liver at 3 mg/kg, po BID for 5 days by RT-qPCR analysis; type: functional, organism-based
# Procedure, shortened: (§5)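 Used female BALB/c mice aged 6–8 weeks carrying an HBV genotype D genome delivered by tail-vein hydrodynamic plasmid injection. Animals received vehicle or drug orally at the stated frequency for 5 days. Plasma and liver were sampled at set time points, and HBV DNA was quantified by real-time qPCR. Error bars are SEM.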
# Hepatitis B virus [25] = assay: Antiviral activity against HBV infected in BALB/c mouse hydrodynamic injection model hydrodynamically injected with replication-competent HBV DNA plasmid assessed as reduction in HBV DNA level in liver at 12 mg/kg, po BID for 5 days by RT-qPCR analysis; type: functional, organism-based; procedure, shortened: as §5
# Hepatitis B virus [26] = assay: Antiviral activity against HBV infected in BALB/c mouse hydrodynamic injection model hydrodynamically injected with replication-competent HBV DNA plasmid assessed as reduction in HBV DNA level in plasma at 3 mg/kg, po BID for 5 days by RT-qPCR analysis; type: functional, organism-based; procedure, shortened: as §5
# Hepatitis B virus [27] = assay: Antiviral activity against HBV infected in BALB/c mouse hydrodynamic injection model hydrodynamically injected with replication-competent HBV DNA plasmid assessed as reduction in HBV DNA level in plasma at 12 mg/kg, po BID for 5 days by RT-qPCR analysis; type: functional, organism-based; procedure, shortened: as §5
# [28] = target: Voltage-gated inwardly rectifying potassium channel KCNH2 (Homo sapiens, UniProt Q12809); assay: Inhibition of human ERG
# [29] = Toxicity in rat by 5-day mini-tox study; details: in vivo, 120 h
# in vivo = details: BALB/c, mouse, liver/plasma, po, 3 mg/kg
# [30] = Induction of CYP2B6 gene expression in cryopreserved human hepatocytes assessed as increase in CYP2B6 mRNA level at 1 uM incubated for 24 hrs by qRT-PCR analysis relative to phenobarbital
# [31] = Induction of CYP2B6 gene expression in cryopreserved human hepatocytes assessed as increase in CYP2B6 mRNA level at 10 uM incubated for 24 hrs by qRT-PCR analysis relative to phenobarbital
# [32] = Induction of CYP2B6 gene expression in cryopreserved human hepatocytes assessed as increase in CYP2B6 mRNA level at 0.1 uM incubated for 24 hrs by qRT-PCR analysis relative to phenobarbital
# Sequence of Voltage-gated inwardly rectifying potassium channel KCNH2 (Q12809 whole entry): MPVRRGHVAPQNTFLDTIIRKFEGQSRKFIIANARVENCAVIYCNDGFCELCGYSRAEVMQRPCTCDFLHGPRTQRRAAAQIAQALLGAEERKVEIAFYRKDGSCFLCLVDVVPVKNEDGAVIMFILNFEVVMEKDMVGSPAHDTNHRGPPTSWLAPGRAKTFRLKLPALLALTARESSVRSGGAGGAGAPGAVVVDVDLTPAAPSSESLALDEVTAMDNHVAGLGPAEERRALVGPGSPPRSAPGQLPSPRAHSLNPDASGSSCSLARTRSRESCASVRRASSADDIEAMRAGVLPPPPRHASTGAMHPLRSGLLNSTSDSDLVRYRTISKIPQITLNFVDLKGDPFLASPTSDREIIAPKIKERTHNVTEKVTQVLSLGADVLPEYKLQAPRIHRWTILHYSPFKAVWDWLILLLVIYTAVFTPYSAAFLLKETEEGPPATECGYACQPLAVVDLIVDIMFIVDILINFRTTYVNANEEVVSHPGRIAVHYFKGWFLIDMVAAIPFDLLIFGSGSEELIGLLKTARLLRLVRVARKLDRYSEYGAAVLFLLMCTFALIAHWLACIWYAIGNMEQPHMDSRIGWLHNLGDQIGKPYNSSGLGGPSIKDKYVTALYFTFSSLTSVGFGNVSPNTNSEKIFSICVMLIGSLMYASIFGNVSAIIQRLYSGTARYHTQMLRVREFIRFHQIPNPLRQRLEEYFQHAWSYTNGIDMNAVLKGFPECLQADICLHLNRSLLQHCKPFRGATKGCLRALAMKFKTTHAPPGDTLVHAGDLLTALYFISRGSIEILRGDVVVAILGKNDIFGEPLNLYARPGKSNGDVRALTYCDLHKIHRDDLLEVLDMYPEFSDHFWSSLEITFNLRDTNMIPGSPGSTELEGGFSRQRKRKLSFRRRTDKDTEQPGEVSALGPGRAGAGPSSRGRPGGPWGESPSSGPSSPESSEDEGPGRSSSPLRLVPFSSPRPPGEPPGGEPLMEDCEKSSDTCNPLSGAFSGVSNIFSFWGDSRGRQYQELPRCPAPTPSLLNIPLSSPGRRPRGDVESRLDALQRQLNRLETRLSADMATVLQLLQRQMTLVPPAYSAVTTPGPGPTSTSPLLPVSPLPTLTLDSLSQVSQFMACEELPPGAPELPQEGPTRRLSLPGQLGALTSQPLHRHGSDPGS
smiles,measurement,setting,value
COC(=O)C1=C(CN2CC(F)(F)C[C@H]2C(=O)O)NC(c2nccs2)=N[C@H]1c1ccc(F)cc1Cl,CC50 at 120 h,[1],65 µM
same,Activity,[2],109%
COC(=O)C1=C(CN2CCOC[C@H]2C(=O)O)NC(c2nccs2)=N[C@H]1c1ccc(F)c(F)c1,CC50 at 120 h,[1],> 100 µM
same,Activity,[2],36%
COC(=O)C1=C(CN2CCOC[C@H]2C(=O)O)NC(c2nccs2)=N[C@H]1c1ccc(Cl)c(F)c1,CC50 at 120 h,[1],> 100 µM
same,Activity,[2],25%
same,Activity,[3],2%
same,Activity,[4],7.5%
same,Activity,[5],1%
same,Activity,[6],0.9%
same,Activity,[7],1.7%
same,logD,[8],0.38
same,pKa,[9],1.8
same,pKa,[10],5.9
same,solubility,[11],> 631 µg/mL
same,Papp at 150 µM,[12],2.4 ×10⁻⁶ cm/s
same,"fraction unbound at 5 h, 1 µM",[13],0.031
same,"fraction unbound at 5 h, 1 µM",[14],0.04
same,half-life,[15],2.3 h
same,Vd,[16],2.7 L/kg
same,clearance,[17],40.9 mL/min/kg
same,Cmax,[18],254 ng/mL
same,AUC(0-inf),[19],408 ng·h/mL
same,AUC(0-inf),[20],527 ng·h/mL
same,bioavailability,[21],43.1%
same,AUC(0-inf),[22],20000 ng·h/mL
same,Drug metabolism,[23],Metabolite_Detected
same,Activity,Hepatitis B virus [24],Active
same,Activity,Hepatitis B virus [25],Active
same,Activity,Hepatitis B virus [26],Active
same,Activity,Hepatitis B virus [27],Active
same,inhibition (INH),[28],Not Active
same,Activity,[29],Non-Toxic
same,Kp,in vivo,38
same,Activity,[30],1.5%
same,Activity,[31],1.4%
same,Activity,[32],1.3%
COC(=O)C1=C(CN2CCOC[C@H]2C(=O)O)NC(c2nccs2)=N[C@H]1c1ccc(C)c(F)c1,CC50 at 120 h,[1],> 100 µM
CCOC(=O)C1=C(CN2CCOC[C@H]2C(=O)O)NC(c2nccs2)=N[C@H]1c1ccc(F)c(F)c1F,CC50 at 120 h,[1],49 µM
same,Activity,[2],105%
CCOC(=O)C1=C(CN2CCOC[C@H]2C(=O)O)NC(c2nccs2)=N[C@H]1c1cccc(F)c1,CC50 at 120 h,[1],69 µM
same,Activity,[2],94%
COC(=O)C1=C(CN2CC(F)(F)C[C@H]2C(=O)O)NC(c2nccs2)=N[C@H]1c1ccc(F)cc1F,CC50 at 120 h,[1],> 100 µM
same,Activity,[2],96%
CCOC(=O)C1=C(CN2CCOC[C@H]2C(=O)O)NC(c2nccs2)=N[C@H]1c1ccc(F)cc1,CC50 at 120 h,[1],62 µM
same,Activity,[2],85%
COC(=O)C1=C(CN2CCOC[C@H]2C(=O)O)N=C(c2nccs2)N[C@H]1c1ccc(F)cc1Cl,CC50 at 120 h,[1],> 100 µM
same,Activity,[2],111%
CCOC(=O)C1=C(CN2CCOC[C@H]2C(=O)O)NC(c2nccs2)=N[C@H]1c1ccc(Cl)c(F)c1,CC50 at 120 h,[1],24 µM
